Rows were chosen to be rich in hits. Some 1.3% of all compounds tested hit in one or more screens of this group.
TbMetRS inhib: T. brucei MetRS inhibitors, primary screen, biochemical, luminescence; methionyl-tRNA synthetase (Trypanosoma brucei brucei); purified T. brucei MetRS, ATP depletion, Kinase-Glo luminescence; inhibition, % at 11.9 µM; actives 0.4% (n = 360,000); AID 624268, 2012;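 active means inhibition above a per-plate cutoff of the control wells' mean inhibition plus 3 SD, cut at about 5.5% in these data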;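 further: 0% = DMSO wells median and 100% = median of wells with control inhibitor compound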
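Test system: purified T. brucei MetRS enzyme. Also added: ATP, methionine and E. coli bulk tRNA substrates. Compound: 11.9 µM single point. Schedule: 15 min enzyme-compound preincubation, 2 h reaction, 10 min detection, 25 °C. Signal: luciferase luminescence of residual ATP, Kinase-Glo. Evaluation: percent inhibition versus plate control medians. Controls: DMSO wells, low control.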
HCV NS3 hel inh: inhibitors of HCV NS3 helicase, primary screen, biochemical, Cy5 molecular beacon fluorescence; actives 0.56% (n = 290,000); NS3 helicase DNA unwinding; inhibition, % at 10.9 µM;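 active means inhibition above the mean of all tested compounds plus 3 SD, set per campaign, cut at about 35% in these data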;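 further: 0% = DMSO wells and 100% = thioflavine S control wells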
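Assay system – hepatitis C virus NS3 helicase domain fragment enzyme · Buffer or medium – MOPS pH 6.5, MgCl2, DTT, Tween20, BSA · Reagent – Cy5/quencher beacon DNA duplex and ATP to start · Compound – single 10.9 µM dose · Timing – 1 h at 25 °C · Technique – Cy5 beacon fluorescence read at start and 1 h · Measure – % inhibition of unwinding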
Hep lipid drop: inhibitors of hepatocyte lipid droplet formation, primary screen, imaging, high-throughput imaging, BODIPY stain. actives 0.4% (n = 240,000). AML12 mouse hepatocytes, oleate lipid droplets. inhibition, % at 6.5 µM. AID 1656, 2009;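 active means lipid droplet intensity inhibited by at least 50%, with more than 500 cells counted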
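Material – mouse AML12 hepatocyte cell line, fixed after treatment · Compound dosing – one dose, 6.5 µM compound · Times – compound with oleate, overnight · Measured by – Image-based BODIPY and DAPI two-channel analysis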
HCV core dimer: inhibitors of HCV core protein dimerization, primary screen, biochemical, TR-FRET, high-throughput; actives 0.33% (n = 300,000); inhibition, % at 5 µM; AID 1899, 2009; TR-FRET GST/Flag-core106 dimerization, 1536-well;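 active means inhibition above the mean of all tested compounds plus 3 SD, set per screening campaign, cut at about 45% in these data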
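Material: GST/Flag-tagged HCV core106 proteins. Incubation: 4 h, 22.5 °C incubation. Read-out basis: inhibition (%) from 671 over 617 nm ratio. Measured by: TR-FRET, excitation 340 nm, emission 617 and 671 nm.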
Tb MetRS conf: T. brucei MetRS inhibitors, confirmation, biochemical, luminescence; shares compounds with TbMetRS inhib; T. brucei MetRS enzyme, luminescence (ATP depletion); inhibition, % at 11.9 µM; actives 93% (n = 1,400); AID 624412, 2012; in the data active means inhibition above about 7%
Jurkat cytotox: Jurkat T cell cytotoxicity, cytotoxicity control for T. brucei MetRS inhibitor project, luminescence, high throughput | inhibition, % at 8.3 µM | actives 12% (n = 1,400) | Jurkat cells viability, ATP luminescence | shares compounds with TbMetRS inhib; in the data active means inhibition above about 15%;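 further: 0% = vehicle and 100% = reference inhibitor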
TbMetRS FP orth: T. brucei MetRS inhibitors, orthogonal assay for T. brucei MetRS inhibitor project, biochemical, fluorescence polarization; shares compounds with TbMetRS inhib; purified T. brucei MetRS; inhibition, % at 11.9 µM; actives 44% (n = 1,400); AID 651607, 2012; in the data active means inhibition above about 17%;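 further: 0% = vehicle wells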
* marks the source's active call; other numbers are inactive results; x = no result shown.

SMILES	TbMetRS inhib	HCV NS3 hel inh	Hep lipid drop	HCV core dimer	Tb MetRS conf	Jurkat cytotox	TbMetRS FP orth
O=C(CSc1nc2ccc(Cl)cc2[nH]1)N1CCN(C(=O)c2ccco2)CC1	11.7*	21.0	-3.2	11.6	13.8*	17.0*	11.6
CCOC(=O)C1Nc2ccc(C)cc2C2C=CCC12 (stereo not drawn)	-0.3	x	x	38.1	x	x	x
COC(=O)c1c(C)[nH]c(C(=O)C(C)OC(=O)c2cnc(C)cn2)c1C (stereo not drawn)	0.0	x	x	x	x	x	x
O=C(CSc1nc2ccc(Cl)cc2[nH]1)Nc1ccc2[nH]c(=O)[nH]c2c1	8.3*	x	x	5.2	32.9*	-6.4	14.8
O=S(=O)(Nc1cccc(S(=O)(=O)N2CCCCC2)c1)c1ccc(Cl)s1	-0.4	x	x	x	x	x	x
CCCCOCCCNc1ncnc2c1[nH]c1ccccc12	92.7*	-6.3	-74.3	-1.9	105.9*	44.0*	95.5*
CNC[C@H]1Oc2cc(Br)ccc2S(=O)(=O)N([C@H](C)CO)C[C@H]1C	-0.2	x	x	x	x	x	x
CC1CCN(CCOCCOc2ccc(Br)cc2Cl)CC1	1.3	-39.0	-44.2	-5.7	x	x	x
C=CCN(CC=C)C(=O)Nc1ccc2nc(C)sc2c1	-0.9	-18.8	1.0	-3.8	x	x	x
Cc1cc(N2C(=O)C(O)=C(C(=O)c3ccco3)C2c2cccc(O)c2)no1 (stereo not drawn)	0.0	11.6	5.7	0.7	x	x	x
Cc1ccc(NS(=O)(=O)c2c(C)[nH]c(C)c2C(=O)N2CCCCC2)cc1Cl	21.9*	11.5	-7.3	-14.5	32.1*	2.2	11.7
COc1cc(OC)c(OC)cc1/C=N/Nc1nc2ccccc2[nH]1	8.7*	-19.9	3.0	-32.0	18.0*	6.0	31.1*
COc1ccccc1-n1ccnc1SCC(=O)NCc1ccco1	-1.0	3.1	26.3	4.7	x	x	x
CCNC(=S)N(Cc1cc2cc(C)ccc2[nH]c1=O)C1CCCC1	11.3*	-1.6	0.2	-3.4	21.7*	-5.4	10.7
O=C(Cn1cnc2ccccc21)Nc1ccc(F)c(F)c1	17.2*	-2.4	-13.0	3.5	29.5*	2.2	11.7
Cc1cc(/C=N/n2cnnc2)c(O)c([N+](=O)[O-])c1	0.0	2.3	2.2	1.0	x	x	x
Cc1cccc(NC(=O)c2ccc(-n3cccn3)c([N+](=O)[O-])c2)c1	0.2	3.8	x	-1.8	x	x	x
C[C@@H]1CN([C@@H](C)CO)C(=O)CCCn2cc(nn2)CO[C@H]1CN(C)S(=O)(=O)c1cn(C)cn1	-0.5	x	x	x	x	x	x
O=C(NC(c1ccc(-c2ccccc2)cc1)c1cnccn1)C1CCN(CCCOc2ccccc2)CC1 (stereo not drawn)	-0.2	x	x	x	x	x	x
CN(CC(=O)Nc1ccc(Cl)cc1)CC(=O)Nc1cccc(Br)c1	29.9*	-28.0	-11.9	-0.2	49.3*	7.3	28.5*
O=C(Nc1cccc(/C=C/c2ccccn2)c1)c1ccc(-n2cncn2)c([N+](=O)[O-])c1	23.1*	x	x	-2.0	62.3*	21.6*	55.4*
Cc1ccc(C2CC2C(=O)NNC(=S)Nc2ccc(Cl)cc2)cc1 (stereo not drawn)	39.3*	6.9	-3.4	1.2	66.5*	0.8	37.8*
CC(=O)c1ccc(N2CCN(C(=O)CCCn3c(=O)[nH]c4ccc(Br)cc4c3=O)CC2)cc1	84.4*	-11.3	0.2	7.6	104.0*	3.7	87.1*
O=C1CCC(C(=O)OC(C(=O)c2c[nH]c3ccccc23)c2ccccc2)=NN1 (stereo not drawn)	9.9*	4.0	-2.5	-11.4	23.6*	3.9	8.7
